# High-throughput results deposited in PubChem BioAssay by several laboratories.
# Runt-SMMHC FRET: inhibitors of RUNX1 Runt–CBFb-SMMHC binding, primary screen, biochemical, FRET, Cerulean-Runt, Venus-CBFb-SMMHC, uHTS; Runt-related transcription factor 1 (Homo sapiens) + Core-binding factor subunit beta …; Cerulean-Runt/Venus-CBFb-SMMHC FRET ratio 530/480, 1 h; actives 0.74% (n = 220,000); inhibition, % at 20 µM;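 active means mean inhibition across duplicate retests at 20 µM reaching about 50%, limit read from the data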;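 further: 0% = DMSO wells and 100% = wells with excess untagged CBFb-SMMHC; inhibitors lower the FRET ratio by blocking Runt binding to CBFb-SMMHC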
# Vif imaging: HIV Vif self-association inhibitors, primary screen, imaging, HEK293T, single point; HEK293T cells, Vif self-association by quenched fluorescence, 24 h; inhibition, % at 7.49 µM; actives 0.35% (n = 340,000); in the data active means inhibition above about 50%, passing the limit was not always enough; inconclusive means no clear call, values can overlap the other calls; inactive means below about 31%
# RanGTP-Imp inh: inhibitors of RanGTP-importin-beta interaction, primary screen, biochemical, FRET, CFP-Ran, YFP-importin-beta, homogeneous; AID 2216, 2009; cell-free CFP-Ran/YFP-importin-beta FRET ratio; inhibition, % (test concentration not listed); actives 1.1% (n = 300,000); Ran GTPase (GTP-bound) - importin-beta complex;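 active means more than half of the replicate wells show a fall in the fluorescence ratio signal beyond about 16%, limit read from the data, passing the limit was not always enough; inconclusive means exactly half of the replicate wells pass the set limit; inactive means fewer than half of replicates pass the limit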;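 further: 0% = DMSO wells and 100% = Ran loaded with GDP instead of GTP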
# Rce1 inhib: yeast Rce1p protease inhibitors, primary screen, biochemical, fluorescence, cell-free homogeneous. CAAX prenyl protease 2 (Saccharomyces cerevisiae (strain ATCC 204508 / S288c)), Q03530. yeast membranes, quenched prenylated peptide cleavage fluorescence. calls only. actives 0.27% (n = 290,000). AID 2563, 2010;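 active means fall in fluorescence gain of 50% or more versus controls, with final raw signal at or below 3038400; inconclusive means same 50% fall but final raw signal above 3038400; inactive means fall in fluorescence gain under 50%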;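 further: plate controls were neutral control wells for no effect and wells lacking membranes for full effect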
# Target sequence (Q03530 whole entry, looked up): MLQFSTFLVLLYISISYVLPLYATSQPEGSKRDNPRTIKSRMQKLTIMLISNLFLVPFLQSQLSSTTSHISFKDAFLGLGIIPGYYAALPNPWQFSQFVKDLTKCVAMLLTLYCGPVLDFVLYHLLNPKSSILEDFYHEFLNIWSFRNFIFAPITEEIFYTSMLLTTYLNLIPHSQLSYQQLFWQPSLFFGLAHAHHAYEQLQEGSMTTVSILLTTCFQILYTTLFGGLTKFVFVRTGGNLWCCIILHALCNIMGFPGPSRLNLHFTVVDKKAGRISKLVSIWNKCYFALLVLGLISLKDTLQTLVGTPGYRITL
# Runt-CBFb FRET: inhibitors of RUNX1 Runt–CBFb binding, primary screen, biochemical, FRET, Cerulean-Runt, Venus-CBFb, uHTS; actives 0.46% (n = 220,000); Cerulean-Runt/Venus-CBFb FRET ratio 530/480, 1 h; inhibition, % at 20 µM; Runt-related transcription factor 1 (Homo sapiens) + Core-binding factor subunit beta …; AID 1496, 2009;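 active means inhibition over about 50% at 20 µM in the single-dose screen, limit read from the data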;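 further: 0% = DMSO wells and 100% = excess unlabeled CBFb competitor control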
#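 Buffer or medium: Tris pH 7.5 buffer with BSA. Assay system: Cerulean-labeled Runt domain protein. Amount: each fluorescent fusion protein 100 nM. Read-out basis: loss of energy transfer signal. Incubation: 1 h compound exposure, room temperature. Probe or stimulus: Venus-CBFb binding partner, 100 nM. Detection: FRET, excitation 422 nm, emission at 530 and 480 nm.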
# The depositor's hits bear a star; i = inactive; ? = inconclusive; nt = no result shown; + = active, no number. Sampled rows, rich in hits. Any-hit rate of the full collection: about 1.7%.
SMILES,Runt-SMMHC FRET,Vif imaging,RanGTP-Imp inh,Rce1 inhib,Runt-CBFb FRET
CC(Cc1cccs1)NC(=O)Nc1ccc([N+](=O)[O-])cc1 (stereo unspecified),2,2,?,+,0
COc1ccc(C(=O)/C=C\c2ccc(NC(=O)c3cccs3)cc2)cc1,-25,3,23*,i,-3
CCOc1c2ccc(C(=O)NCc3ccco3)cc2nn1CCOC,0,-5,3,+,1
COc1cccc(OC)c1OCc1cc(C2C3CCCC=C3C(C#N)=C(N)C2(C#N)C#N)c(C)cc1C (stereo unspecified),-1,-2,-12,i,13
Cc1ccc(NC(=O)CSc2nccn2C)cc1F,nt,0,-2,i,nt
Cc1cccc(NC(=O)C2CCN(C(=O)c3ccc(Cl)cc3)CC2)n1,nt,-7,2,i,nt
COc1ccccc1C1=NN(C2=NN=C(N)Cc3ncnn32)C(O)(C(F)(F)F)C1 (stereo unspecified),1,-8,1,+,2
CCOc1cc(C(=S)N2CCOCC2)ccc1OC,-7,66*,2,i,7
CCOc1ccc(NC(=O)CN(C)C(=O)c2cc(S(=O)(=O)N3CCCCC3)ccc2Cl)cc1OCC,nt,92*,0,i,nt
C[C@@H]1CN([C@H](C)CO)C(=O)c2cc(Br)cnc2O[C@H]1CN(C)C(=O)Nc1ccccc1F,nt,3,nt,nt,nt
COC(=O)C1=CN(CCCN2CCCC2=O)C=C(C(=O)OC)C1c1cccs1,87*,10,?,?,24
COc1ccc([C@@H]2[C@@H]3C(=O)N(C(C)(C)C)C(=O)[C@@H]3[C@]3(Cc4ccccc4)C(=O)N(c4ccc(C)cc4)C(=O)N23)cc1,nt,7,?,i,nt
Cc1c(Cc2ccccc2)c(NCCCO)n2c(nc3ccccc32)c1C#N,78*,12,?,i,57*
CCCc1cc(NCCN(C)C)n2c(nc3ccccc32)c1C#N,nt,-6,5,i,nt
COCCN1C=C(C(=O)OC)C(c2ccccc2Cl)C(C(=O)OC)=C1,86*,7,58*,i,64*
N#Cc1c(OCC(=O)c2ccccc2)nc2c(c1-c1ccco1)CCc1ccccc1-2,-15,-4,-3,+,-1
NC(c1ccccc1)c1ccncc1 (stereo unspecified),nt,-1,-2,i,nt
Cc1c(CCC(=O)O)c(=O)oc2cc(O)ccc12,75*,-1,3,?,33
c1ccc(CSc2nnc(Cc3ccccn3)o2)cc1,1,1,22*,i,-1
O=C(OCCOc1cccc(Cl)c1)c1ccc2ncsc2c1,nt,5,-1,i,nt
Cn1c(/C(C#N)=C/c2ccncc2)nc2ccccc21,11,0,nt,i,15
O=C(Nc1cccc(NC(=O)c2cc([N+](=O)[O-])ccc2Cl)n1)c1cc([N+](=O)[O-])ccc1Cl,nt,58*,8,i,nt
N#CCc1cnc2ccccc2n1,-5,3,29*,i,1
CCOc1ccc(NC(N)=O)cc1,-4,65*,?,i,-3
Cn1c(=O)c2c(nc(Br)n2CCSc2ncccn2)n(C)c1=O,-2,-22,25*,i,0
SMILES,Runt-SMMHC FRET,Vif imaging,RanGTP-Imp inh,Rce1 inhib,Runt-CBFb FRET
CN(C)CCCOc1cccc(Oc2ccccc2)c1,-2,2,2,i,2
Cc1[nH]c2ccc(Br)cc2c(=O)c1CN1CCCCC1,-54,5,-1,i,2
CCN(CC)Cc1oc(CO)cc(=O)c1O,0,0,-3,i,1
Cc1ccc(S(=O)(=O)c2cc3c(=O)n4ccccc4nc3n(Cc3ccco3)c2=N)cc1,nt,-10,104*,i,19
C[C@@H]1CCCCO[C@H](CN(C)C(=O)Nc2ccc3c(c2)OCO3)[C@H](C)CN([C@@H](C)CO)C(=O)c2cc(NS(=O)(=O)c3ccc(Cl)cc3)ccc2O1,nt,3,nt,nt,nt
CC12CCC(=O)N1C(C(=O)Nc1nc3ccc(Cl)cc3s1)CS2 (stereo unspecified),nt,-3,3,i,nt
CCCCn1c(N)c(N(CCOC)C(=O)c2cc3c(s2)CCC3)c(=O)[nH]c1=O,nt,-2,2,i,nt
CCCCC1CCC(C(=O)NCc2ccc3c(c2)OCO3)CC1 (stereo unspecified),-1,4,92*,i,1
c1ccc2c(c1)[nH]c1ccccc12,nt,-4,-3,i,nt
Cc1c(C(=O)C(C)C)n(C)c2ccccc12,1,59*,3,i,-3
Cc1ccc(NC(=O)/C(C#N)=C/c2cn(CC(=O)NCc3ccco3)c3ccccc23)cc1C,-112,12,0,i,-96
Nc1ccccc1S(=O)(=O)NC1=NCCCCC1,1,-3,0,i,0
N#CC1=C(N)Oc2cc(O)c(Cl)cc2C1c1ccccc1F (stereo unspecified),nt,-1,131*,i,nt
CCC1(c2ccccc2)NC(=O)N(CC(=O)NNC(=O)c2ccoc2C)C1=O (stereo unspecified),nt,-3,1,i,nt
C=CCn1c2ccccc2c(=O)c2cc(C#Cc3cc(OC)cc(OC)c3)ccc21,nt,0,nt,nt,nt
Nc1cccc2c1C(=O)N(C(=O)c1ccc(S(=O)(=O)N3CCCCCC3)cc1)C2=O,58*,0,11,i,12
O=C(Nc1ncccn1)c1ccc([N+](=O)[O-])cc1,3,1,3,+,-1
COc1ccc2[nH]cc(/C=C/C(=O)c3ccccc3)c2c1,3,-21,25*,i,-7
CC(Cc1cccs1)NC(=O)c1cccs1 (stereo unspecified),1,-5,-1,i,-2
CNC(=O)c1c(NC(=O)c2ccc(S(=O)(=O)N3CC(C)OC(C)C3)cc2)sc2c1CCN(C(C)C)C2 (stereo unspecified),nt,15,62*,i,nt
CCOc1ccc(NC(=O)COC(=O)CNC(=O)c2ccc(-c3ccccc3)cc2)cc1,nt,1,nt,nt,nt
CC(=O)Nc1ccc(NC(=O)[C@@H]2CCCC[C@@H]2C(=O)O)cc1,1,83*,3,i,0
N=c1c(C(=O)NCCN2CCOCC2)cc2c(=O)n3ccccc3nc2n1CCCN1CCOCC1,nt,-6,145*,i,nt
COc1ccc(-c2cc(=O)c3c(O)c(OC)c(O)cc3o2)cc1,-3,-5,7,i,2
N#C/C(=C\c1ccc(Cl)cc1)c1nc(-c2ccco2)cs1,-14,2,-3,i,-3
